Experimental data from ChEMBL document CHEMBL2311339, “Identification of GZD824 as an orally bioavailable inhibitor that targets phosphorylated and nonphosphorylated breakpoint cluster region-Abelson (Bcr-Abl) kinase and overcomes clinically acquired mutation-induced resistance against imatinib” (J Med Chem, 2013).
Activity calls are given as the source filed them. The calls are words filed in the database; no cut-off is given here.

Columns and labels:
[1] = Cytotoxicity against mouse BA/F3 cells expressing BCR-ABL E355G mutant assessed as growth inhibition after 72 hrs by CCK-8 assay; details: BaF3, 72 h
[2] = Cytotoxicity against mouse BA/F3 cells expressing BCR-ABL H396R mutant assessed as growth inhibition after 72 hrs by CCK-8 assay; details: BaF3, 72 h
[3] = Cytotoxicity against mouse BA/F3 cells expressing BCR-ABL F317V mutant assessed as growth inhibition after 72 hrs by CCK-8 assay; details: BaF3, 72 h
[4] = Cytotoxicity against mouse BA/F3 cells expressing BCR-ABL E359V mutant assessed as growth inhibition after 72 hrs by CCK-8 assay; details: BaF3, 72 h
[5] = Cytotoxicity against mouse BA/F3 cells expressing BCR-ABL F486S mutant assessed as growth inhibition after 72 hrs by CCK-8 assay; details: BaF3, 72 h
[6] = Cytotoxicity against mouse BA/F3 cells expressing wild type BCR-ABL assessed as growth inhibition after 72 hrs by CCK-8 assay; details: BaF3, 72 h
cells [7] = details: Mus musculus, BaF3, 72 h
[8] = Cytotoxicity against mouse BA/F3 cells assessed as growth inhibition after 72 hrs by CCK-8 assay; details: BaF3, 72 h
[9] = Cytotoxicity against mouse BA/F3 cells expressing BCR-ABL Y253F mutant assessed as growth inhibition after 72 hrs by CCK-8 assay; details: BaF3, 72 h
[10] = Cytotoxicity against mouse BA/F3 cells expressing BCR-ABL M351T mutant assessed as growth inhibition after 72 hrs by CCK-8 assay; details: BaF3, 72 h
[11] = Cytotoxicity against mouse BA/F3 cells expressing BCR-ABL E255V mutant assessed as growth inhibition after 72 hrs by CCK-8 assay; details: BaF3, 72 h
[12] = Cytotoxicity against mouse BA/F3 cells expressing BCR-ABL E255K mutant assessed as growth inhibition after 72 hrs by CCK-8 assay; details: BaF3, 72 h
cells [13] = details: Mus musculus, BaF3, 72 h; remark: listed apart in the source
[14] = Cytotoxicity against mouse BA/F3 cells expressing BCR-ABL F317L mutant assessed as growth inhibition after 72 hrs by CCK-8 assay; details: BaF3, 72 h
[15] = Cytotoxicity against mouse BA/F3 cells expressing BCR-ABL L248V mutant assessed as growth inhibition after 72 hrs by CCK-8 assay; details: BaF3, 72 h
[16] = Cytotoxicity against mouse BA/F3 cells expressing BCR-ABL Y253H mutant assessed as growth inhibition after 72 hrs by CCK-8 assay; details: BaF3, 72 h
cells [17] = details: Mus musculus, BaF3, 72 h; remark: listed apart in the source
BaF3 [18] = experiment: Antitumor activity against mouse BA/F3 cells expressing BCR-ABL T315I mutant allografted in SCID mouse assessed as suppression of cell proliferation at 100 mg/kg/day, po qd for 10 days relative to untreated vehicle; type: functional, organism-based
Procedure, shortened: (§1)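 Ba/F3 cells coexpressing Bcr-Abl T315I and firefly luciferase were injected iv (2 × 10^6 cells/0.1 mL saline) into SCID nude mice. At 5−7 days, mice were imaged after ip D-luciferin under halothane and randomized by signal. Dosing was oral gavage once daily for 10 days in DMSO/Cremophor/ethanol/saline vehicle. Luminescence was imaged after dosing; survival was analysed by Kaplan−Meier with log-rank test.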

BaF3 [19] = experiment: Antitumor activity against mouse BA/F3 cells expressing BCR-ABL T315I mutant allografted in SCID mouse assessed as increased survival at 100 mg/kg/day, po qd for 10 days; type: functional, organism-based; procedure, shortened: as §1
BaF3 [20] = experiment: Antitumor activity against mouse BA/F3 cells expressing BCR-ABL T315I mutant allografted in SCID mouse assessed as inhibition of tumor growth at 100 mg/kg/day, po qd for 14 days; type: functional, organism-based
Procedure, shortened: (§2)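 Subcutaneous allograft: Ba/F3 cells stably carrying Bcr-Abl (WT or T315I), 2.5 × 10^7 cells/mL in saline, 0.2 mL into the right flank. Randomized at 100−200 mm3, n = 10 per group. Oral gavage once daily for 14 days in DMSO/Cremophor/ethanol/saline vehicle. Tumor volume (L × W²/2) every 2 days; unpaired t test versus vehicle.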

K562 [21] = experiment: Antitumor activity against human K562 cells xenografted in mouse assessed as induction of tumor stasis at 50 mg/kg, […]; type: functional, organism-based; parameters: dose 50 mg/kg
BaF3 [22] = experiment: Antitumor activity against mouse BA/F3 cells expressing wild type BCR-ABL allografted in SCID mouse assessed as inhibition of tumor growth at 50 mg/kg, po qd for 14 days; type: functional, organism-based; parameters: dose 50 mg/kg; procedure, shortened: as §2
K562 [23] = experiment: Cytotoxicity against human K562 cells expressing BCR-ABL assessed as growth inhibition after 72 hrs by CCK-8 assay; type: functional, cell-based; details: K562, 72 h
Procedure, shortened: (§3)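 Log-phase human leukemia cells were seeded at about 3000 cells/well and treated 24 h later for 72 h. CCK-8 was then incubated with the cells for 3 h and read as OD450 − OD650. Viability was normalized to vehicle wells and cell-free blanks, and IC50 taken as the mean of three experiments.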

[24] = Cytotoxicity against human SUP-B15 cells expressing BCR-ABL assessed as growth inhibition after 72 hrs by CCK-8 assay; type: functional, cell-based; details: SUP-B15, 72 h; procedure, shortened: as §3
U-937 = experiment: Cytotoxicity against human U937 cells […] assessed as growth inhibition after 72 hrs by CCK-8 assay; type: functional, cell-based; details: U-937, 72 h; procedure, shortened: as §3
HL-60 = experiment: Cytotoxicity against human HL60 cells […] assessed as growth inhibition after 72 hrs by CCK-8 assay; type: functional, cell-based; details: HL-60, 72 h; procedure, shortened: as §3
K562 [25] = experiment: Cytotoxicity against imatinib-resistant human K562 cells expressing BCR-ABL Q252H mutant assessed as growth inhibition after 72 hrs by CCK-8 assay; type: functional, cell-based; details: K562, 72 h
Procedure, shortened: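 The K562 subline was made imatinib-resistant by 3 months of exposure to imatinib from 0.1 to 5 μM, followed by clonal selection and sequencing to confirm Q252H. Cells were seeded at about 3000 cells/well, treated 24 h later for 72 h, then given CCK-8 for 3 h. Read-out was OD450 − OD650 normalized to vehicle; IC50 is the mean of three experiments.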

[26] = Cytotoxicity against human KU812 cells expressing BCR-ABL assessed as growth inhibition after 72 hrs by CCK-8 assay; type: functional, cell-based; details: KU812, 72 h; procedure, shortened: as §3
MOLT-4 = experiment: Cytotoxicity against human MOLT4 cells […] assessed as growth inhibition after 72 hrs by CCK-8 assay; type: functional, cell-based; details: MOLT-4, 72 h; procedure, shortened: as §3

| SMILES | IC50 [1] [nM] | IC50 [2] [nM] | IC50 [3] [nM] | IC50 [4] [nM] | IC50 [5] [nM] | IC50 [6] [nM] | IC50 (cells [7]) [nM] | IC50 [8] [nM] | IC50 [9] [nM] | IC50 [10] [nM] | IC50 [11] [nM] | IC50 [12] [nM] | IC50 (cells [13]) [nM] | IC50 [14] [nM] | IC50 [15] [nM] | IC50 [16] [nM] | IC50 (cells [17]) [nM] | other results |
| --- | --- | --- | --- | --- | --- | --- | --- | --- | --- | --- | --- | --- | --- | --- | --- | --- | --- | --- |
| Cc1nc(Nc2ncc(C(=O)Nc3c(C)cccc3Cl)s2)cc(N2CCN(CCO)CC2)n1 [DASATINIB] | 15 | 3800 | 25 | 1.3 | 0.9 | 1.9 | 8 | 2500 | 17 | 0.2 | 23 | 3.2 | 3600 | 19 | 29 | 2.3 | 5.1 | – |
| Cc1ccc(NC(=O)c2ccc(CN3CCN(C)CC3)cc2)cc1Nc1nccc(-c2cccnc2)n1 [IMATINIB] | 1600 | 11100 | 9500 | 590 | 1000 | – | 3600 | 13500 | 9200 | 240 | > 10000 | 5600 | 12200 | 3300 | 12200 | 12500 | 5200 | Activity (BaF3 [18]): inactive; Activity (BaF3 [19]): inactive; TGI (BaF3 [20]): inactive; Activity (K562 [21]): inactive; TGI (BaF3 [22]): Active |
| Cc1cn(-c2cc(NC(=O)c3ccc(C)c(Nc4nccc(-c5cccnc5)n4)c3)cc(C(F)(F)F)c2)cn1 [NILOTINIB] | 130 | 21100 | 2900 | – | 9.5 | 22 | – | 15100 | 1400 | 3 | 1200 | 170 | 16000 | 160 | 3000 | 1000 | 150 | – |
| CC(=O)O[C@H]1C(=O)[C@@]2(C)[C@H]([C@H](OC(=O)c3ccccc3)[C@]3(O)C[C@H](OC(=O)[C@H](O)[C@@H](NC(=O)c4ccccc4)c4ccccc4)C(C)=C1C3(C)C)[C@]1(OC(C)=O)CO[C@@H]1C[C@@H]2O [PACLITAXEL] | – | – | – | – | – | – | – | – | – | – | – | – | – | – | – | – | – | IC50 (K562 [23]): 5.1 nM; IC50 [24]: 8 nM; IC50 (U-937): 2.3 nM; IC50 (HL-60): 5.8 nM; IC50 (K562 [25]): 7 nM; IC50 [26]: 5.3 nM; IC50 (MOLT-4): 2.7 nM |
